These results are taken from ChEMBL document CHEMBL5705891, “Small-molecule kinase inhibitors provide insight into Mps1 cell cycle function” (Nat Chem Biol, 2010).

In data set [1] the test system is U2OS. The experiment in a line: Effect on thymidine-treated human U2OS cell populations after two cell doubling at 10 uM incubated for 4 hrs followed by thymidine release by immunofluorescence imaging analysis. Type of data set: functional, cell-based.
Data set [2] deals with U2OS. The experiment in a line: Reversal of nocodazole-induced mitotic arrest in human U2OS cells assessed as decrease in cyclin B level at 10 uM incubated for 4 hrs in presence of MG132 by immunoblot analysis. The data set is classed as functional, cell-based. For orientation: In western blotting, separated proteins are transferred to a membrane and probed.
For data set [3], the target named is Serine/threonine-protein kinase 33 (Homo sapiens, UniProt Q9BYT3). The experiment in a line: Inhibition of STK33 (unknown origin) assessed as residual enzyme activity at 10 uM by Ambit kinase binding assay relative to control.
For data set [4], the system named is U2OS. In words: Induction of multipolar anaphases in thymidine-treated human U2OS cells expressing H2B-GFP and Plk4 overexpression measured for 30 mins by time lapse imaging analysis. The data set is classed as functional, cell-based. Put shortly:
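Doxycycline-inducible Plk4 U2OS cells expressing H2B-GFP were blocked with thymidine for 18 hrs and released into doxycycline (2 μg·ml⁻¹) for 10 hrs. A second 18-hr thymidine block followed, then release for 6 hrs before 5 μM inhibitor, with or without Plk4 induction. Cells were imaged by time-lapse at 37°C, 5% CO₂, timed from NEBD, and bipolar versus multipolar anaphases were scored. Values are mean ± SD of 3 independent experiments.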

In data set [5] the target is Insulin receptor-related protein (Homo sapiens, UniProt P14616). The experiment in a line: Inhibition of INSRR (unknown origin) assessed as residual enzyme activity at 10 uM by Ambit kinase binding assay relative to control.
For data set [6], the system named is Proto-oncogene tyrosine-protein kinase receptor Ret (Homo sapiens), P07949 [V804M]. In words: Inhibition of RET V804M mutant (unknown origin) assessed as residual enzyme activity at 10 uM by Ambit kinase binding assay relative to control.
The subject of data set [7] is U2OS. The experiment in a line: Reversal of s-trityl cysteine-induced mitotic arrest in human U2OS cells assessed as accumulation of 4N phosphorylated Histone H3-negative cells incubated for 16 hrs by flow cytometry. The data set is classed as functional, cell-based. As to conditions: dose 5-10 µM. On the technique in general: A flow cytometer gives signals particle by particle.

The subject of data set [8] is U2OS. The experiment in a line: Induction of chromosome misalignment in human U2OS cells expressing histone H2B-GFP at 5 to 10 uM treated for 4 hrs followed by MG132 treatment for 30 to 60 mins and subsequent replacement of medium containing MG132 measured after 30 mins by immunofluoresence analysis. As to conditions: dose 5-10 µM, time 4.5-5 hrs. The data set is classed as functional, cell-based.

The target of data set [9] is Mitogen-activated protein kinase 3 (Homo sapiens) (UniProt P27361). The experiment in a line: Inhibition of ERK1 (unknown origin) assessed as residual enzyme activity at 10 uM by Ambit kinase binding assay relative to control.
The subject of data set [10] is HCT-116. In words: Induction of aneuploidy in human HCT-116 cells at 10 uM incubated for 4 days by FACS analysis. The conditions noted are these: time 4.0 day. Type of data set: functional, cell-based. Put shortly: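 HCT116 cells were treated with 10 μM compound or DMSO vehicle for the indicated times up to 96 h, then DNA content was profiled by flow cytometry.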

The test system of data set [11] is HCT-116. The experiment in a line: Antiproliferative activity against human HCT-116 with p53+/+ cells at 10 uM incubated for 4 days by Syto60 staining based assay. Type of data set: functional, cell-based. As to conditions: time 4.0 day. Put shortly:
(§1)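 Proliferation read by Syto60 nucleic acid stain fluorescence (excitation 635 nm, emission 695 nm) after treatment for up to 96 h. Each time point normalized to its DMSO control. Mean ± SD from 4 independent experiments. Cells kept at 37°C, 5% CO2 in 10% FBS-supplemented medium.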

The test system of data set [12] is U2OS. In words: Inhibition of anaphase delay in thymidine-treated human U2OS cells expressing H2B-GFP and Plk4 overexpression measured for 30 mins by time lapse imaging analysis. The data set is classed as functional, cell-based. Put shortly: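 U2OS H2B-GFP cells carrying doxycycline-inducible Plk4. Thymidine 18 h, release into doxycycline (2 μg·ml⁻¹) 10 h, second thymidine 18 h, release 6 h, then 5 μM inhibitor. Time-lapse imaging at 37°C, 5% CO₂ recorded time after NEBD to anaphase. Mean ± SD of 3 independent experiments; Student's t test.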

In the next data set the test system is MCF-10A. The experiment in a line: Antiproliferative activity against human MCF-10A cells at 10 uM incubated for 4 days by Syto60 staining based assay. The data set is classed as toxicity, cell-based. The conditions noted are these: 96 h, time 4 day. The essentials:
as §1

Data set [13] deals with Protein-tyrosine kinase 2-beta (Homo sapiens, UniProt Q14289). The experiment in a line: Binding affinity to PYK2 (unknown origin) assessed as dissociation constant by Ambit kinase binding assay.
A further data set has as its system TERT-RPE1. The experiment in a line: Induction of aneuploidy in human TERT-RPE1 cells assessed as average chromosome number at 10 uM treated for 24 hrs by karyo-typing analysis (reference value: 45.9 +/- 0.3). The data set is classed as functional. The essentials: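 Asynchronous cells were exposed to 10 μM compound for 24 h. Medium was then replaced with medium containing 100 ng/mL colcemid for 2 h to arrest cells in metaphase, after which cells were harvested and karyotyped.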

Data set [14] has as its target Death-associated protein kinase 3 (Homo sapiens) (UniProt O43293). The experiment in a line: Inhibition of DAPK3 (unknown origin) assessed as residual enzyme activity at 10 uM by Ambit kinase binding assay relative to control.
The target in data set [15] is Calcium/calmodulin-dependent protein kinase kinase 2 (Homo sapiens) (UniProt Q96RR4). In words: Inhibition of CAMKK2 (unknown origin) assessed as residual enzyme activity at 10 uM by Ambit kinase binding assay relative to control.
Data set [16] concerns the target Serine/threonine-protein kinase Nek2 (Homo sapiens) (UniProt P51955). The experiment in a line: Inhibition of NEK2 (unknown origin) assessed as residual enzyme activity at 10 uM by Ambit kinase binding assay relative to control.
Data set [17] has as its target Ribosomal protein S6 kinase alpha-1 (Homo sapiens) (UniProt Q15418). The experiment in a line: Inhibition of RPS6KA1 kinase domain 2 (unknown origin) assessed as residual enzyme activity at 10 uM by Ambit kinase binding assay relative to control.
Data set [18] addresses Receptor-interacting serine/threonine-protein kinase 4 (Homo sapiens) (UniProt P57078). The experiment in a line: Inhibition of RIPK4 (unknown origin) assessed as residual enzyme activity at 10 uM by Ambit kinase binding assay relative to control.
Data set [19] addresses Dual specificity mitogen-activated protein kinase kinase 3 (Homo sapiens) (UniProt P46734). The experiment in a line: Inhibition of MEK3 (unknown origin) assessed as residual enzyme activity at 10 uM by Ambit kinase binding assay relative to control.
For data set [20], the target named is Bone morphogenetic protein receptor type-2 (Homo sapiens) (UniProt Q13873). The experiment in a line: Inhibition of BMPR2 (unknown origin) assessed as residual enzyme activity at 10 uM by Ambit kinase binding assay relative to control.
In data set [21] the target is AP2-associated protein kinase 1 (Homo sapiens) (UniProt Q2M2I8). The experiment in a line: Inhibition of AAK1 (unknown origin) assessed as residual enzyme activity at 10 uM by Ambit kinase binding assay relative to control.
Data set [22] addresses Inhibitor of nuclear factor kappa-B kinase subunit epsilon (Homo sapiens) (UniProt Q14164). In words: Inhibition of IKK-epsilon (unknown origin) assessed as residual enzyme activity at 10 uM by Ambit kinase binding assay relative to control.

Each structure is given as a SMILES string. pKd: −log10 of the molar value. Active and inactive are the calls of the source. No cut-off for these calls is given here.

Sequence of Death-associated protein kinase 3 (Homo sapiens) (O43293 whole entry, looked up): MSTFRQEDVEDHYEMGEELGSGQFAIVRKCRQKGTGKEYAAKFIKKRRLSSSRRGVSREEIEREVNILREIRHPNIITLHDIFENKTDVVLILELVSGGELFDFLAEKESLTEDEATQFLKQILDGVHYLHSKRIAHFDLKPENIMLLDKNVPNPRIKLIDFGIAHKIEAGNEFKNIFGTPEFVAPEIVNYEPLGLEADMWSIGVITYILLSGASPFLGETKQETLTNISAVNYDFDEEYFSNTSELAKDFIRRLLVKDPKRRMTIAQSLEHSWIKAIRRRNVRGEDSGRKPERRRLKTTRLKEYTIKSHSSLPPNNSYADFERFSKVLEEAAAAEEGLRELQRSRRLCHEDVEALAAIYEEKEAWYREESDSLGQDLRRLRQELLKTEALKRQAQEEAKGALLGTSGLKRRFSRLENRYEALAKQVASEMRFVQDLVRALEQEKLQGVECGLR
Sequence of AP2-associated protein kinase 1 (Homo sapiens) (Q2M2I8 whole entry, looked up): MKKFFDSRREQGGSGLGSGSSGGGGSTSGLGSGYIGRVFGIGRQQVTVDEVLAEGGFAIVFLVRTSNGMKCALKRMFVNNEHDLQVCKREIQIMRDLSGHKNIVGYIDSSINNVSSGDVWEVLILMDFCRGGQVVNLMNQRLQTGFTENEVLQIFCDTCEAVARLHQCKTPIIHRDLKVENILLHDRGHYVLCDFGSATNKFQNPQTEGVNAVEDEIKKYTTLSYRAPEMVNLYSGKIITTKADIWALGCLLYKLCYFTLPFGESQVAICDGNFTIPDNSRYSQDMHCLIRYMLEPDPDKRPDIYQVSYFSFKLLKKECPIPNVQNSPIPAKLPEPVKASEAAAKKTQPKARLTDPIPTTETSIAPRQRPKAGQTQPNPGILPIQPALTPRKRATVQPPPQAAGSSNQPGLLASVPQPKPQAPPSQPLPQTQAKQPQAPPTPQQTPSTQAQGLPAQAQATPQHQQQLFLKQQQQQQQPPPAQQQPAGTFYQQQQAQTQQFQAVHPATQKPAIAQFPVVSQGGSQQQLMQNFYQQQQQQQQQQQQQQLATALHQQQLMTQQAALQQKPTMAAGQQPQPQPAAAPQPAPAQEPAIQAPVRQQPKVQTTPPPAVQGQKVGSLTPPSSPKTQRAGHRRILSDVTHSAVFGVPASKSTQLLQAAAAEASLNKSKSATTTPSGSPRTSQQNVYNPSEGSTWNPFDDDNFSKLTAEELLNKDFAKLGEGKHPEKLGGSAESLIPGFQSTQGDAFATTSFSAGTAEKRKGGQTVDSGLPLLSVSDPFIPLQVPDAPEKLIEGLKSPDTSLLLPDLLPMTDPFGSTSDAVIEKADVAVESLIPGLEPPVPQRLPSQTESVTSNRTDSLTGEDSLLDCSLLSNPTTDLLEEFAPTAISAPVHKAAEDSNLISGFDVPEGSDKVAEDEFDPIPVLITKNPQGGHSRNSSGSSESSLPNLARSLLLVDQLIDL
Sequence of Protein-tyrosine kinase 2-beta (Q14289 whole entry): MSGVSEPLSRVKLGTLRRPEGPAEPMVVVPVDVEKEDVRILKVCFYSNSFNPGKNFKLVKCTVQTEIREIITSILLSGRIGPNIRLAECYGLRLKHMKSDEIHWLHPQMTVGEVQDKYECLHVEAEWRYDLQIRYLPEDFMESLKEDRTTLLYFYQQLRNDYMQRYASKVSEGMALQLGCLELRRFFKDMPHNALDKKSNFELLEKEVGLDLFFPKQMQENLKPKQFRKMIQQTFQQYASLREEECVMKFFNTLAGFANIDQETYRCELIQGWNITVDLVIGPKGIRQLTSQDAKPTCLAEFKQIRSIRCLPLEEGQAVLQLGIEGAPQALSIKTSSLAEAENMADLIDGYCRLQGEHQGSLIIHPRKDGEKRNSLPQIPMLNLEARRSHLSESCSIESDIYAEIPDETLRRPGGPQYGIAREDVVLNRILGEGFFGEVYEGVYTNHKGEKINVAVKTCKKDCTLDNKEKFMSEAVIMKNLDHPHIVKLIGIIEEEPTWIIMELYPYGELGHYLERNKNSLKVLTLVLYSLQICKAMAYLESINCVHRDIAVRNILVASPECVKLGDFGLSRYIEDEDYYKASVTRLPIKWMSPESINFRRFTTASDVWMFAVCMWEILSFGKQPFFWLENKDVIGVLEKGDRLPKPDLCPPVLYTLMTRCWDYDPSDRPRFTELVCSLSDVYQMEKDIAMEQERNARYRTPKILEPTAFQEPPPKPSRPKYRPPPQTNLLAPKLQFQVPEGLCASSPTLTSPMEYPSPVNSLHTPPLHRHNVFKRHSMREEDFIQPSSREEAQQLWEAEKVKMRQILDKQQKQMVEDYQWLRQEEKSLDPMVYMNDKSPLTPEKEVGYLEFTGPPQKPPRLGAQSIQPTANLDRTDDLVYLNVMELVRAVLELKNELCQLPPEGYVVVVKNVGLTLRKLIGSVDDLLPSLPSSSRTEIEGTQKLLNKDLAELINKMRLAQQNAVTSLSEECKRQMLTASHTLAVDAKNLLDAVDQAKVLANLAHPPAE
Sequence of Dual specificity mitogen-activated protein kinase kinase 3 (Homo sapiens) (P46734 whole entry): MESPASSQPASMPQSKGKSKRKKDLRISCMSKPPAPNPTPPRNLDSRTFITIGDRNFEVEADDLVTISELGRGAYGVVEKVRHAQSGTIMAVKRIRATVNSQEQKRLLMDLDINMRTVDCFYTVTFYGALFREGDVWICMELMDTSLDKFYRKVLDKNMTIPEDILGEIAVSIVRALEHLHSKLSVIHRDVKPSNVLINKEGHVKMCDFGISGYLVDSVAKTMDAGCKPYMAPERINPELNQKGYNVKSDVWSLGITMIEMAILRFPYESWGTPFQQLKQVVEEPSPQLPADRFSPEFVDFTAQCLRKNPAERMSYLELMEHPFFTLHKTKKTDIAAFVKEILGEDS
Sequence of Ribosomal protein S6 kinase alpha-1 (Homo sapiens) (Q15418 whole entry, the tested form may be a part): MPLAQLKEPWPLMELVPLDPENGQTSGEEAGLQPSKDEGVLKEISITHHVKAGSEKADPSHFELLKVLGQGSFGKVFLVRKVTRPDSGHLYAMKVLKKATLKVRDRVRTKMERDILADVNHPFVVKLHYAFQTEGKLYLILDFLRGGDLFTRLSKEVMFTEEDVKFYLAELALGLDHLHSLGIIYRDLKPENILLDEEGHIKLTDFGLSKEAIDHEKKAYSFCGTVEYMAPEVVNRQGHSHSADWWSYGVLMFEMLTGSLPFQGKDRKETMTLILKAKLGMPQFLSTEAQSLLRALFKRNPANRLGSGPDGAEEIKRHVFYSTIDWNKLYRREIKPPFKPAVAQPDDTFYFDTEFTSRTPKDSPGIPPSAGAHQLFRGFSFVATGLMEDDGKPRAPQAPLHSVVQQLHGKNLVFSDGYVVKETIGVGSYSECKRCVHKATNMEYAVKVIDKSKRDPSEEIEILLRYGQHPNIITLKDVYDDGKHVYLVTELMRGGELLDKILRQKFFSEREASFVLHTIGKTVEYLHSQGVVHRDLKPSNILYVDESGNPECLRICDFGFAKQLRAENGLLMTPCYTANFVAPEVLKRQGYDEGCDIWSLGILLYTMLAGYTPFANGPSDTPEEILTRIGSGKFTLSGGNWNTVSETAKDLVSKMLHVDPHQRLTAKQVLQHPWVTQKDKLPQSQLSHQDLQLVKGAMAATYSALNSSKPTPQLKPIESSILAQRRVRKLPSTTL
Sequence of Serine/threonine-protein kinase 33 (Q9BYT3 whole entry, looked up): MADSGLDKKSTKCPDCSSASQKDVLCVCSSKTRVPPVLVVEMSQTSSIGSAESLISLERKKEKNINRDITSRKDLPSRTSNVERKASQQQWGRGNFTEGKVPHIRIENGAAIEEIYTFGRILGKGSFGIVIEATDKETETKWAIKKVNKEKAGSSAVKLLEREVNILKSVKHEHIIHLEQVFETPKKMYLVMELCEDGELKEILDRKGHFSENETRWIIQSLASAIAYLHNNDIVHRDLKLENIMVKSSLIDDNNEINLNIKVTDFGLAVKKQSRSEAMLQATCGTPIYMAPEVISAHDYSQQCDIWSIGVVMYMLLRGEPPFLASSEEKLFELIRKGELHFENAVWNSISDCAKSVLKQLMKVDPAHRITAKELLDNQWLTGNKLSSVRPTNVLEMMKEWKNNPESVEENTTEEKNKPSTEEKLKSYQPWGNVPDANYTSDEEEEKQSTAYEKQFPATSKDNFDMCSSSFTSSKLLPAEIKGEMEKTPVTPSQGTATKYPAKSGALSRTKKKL
Sequence of Mitogen-activated protein kinase 3 (Homo sapiens) (P27361 whole entry): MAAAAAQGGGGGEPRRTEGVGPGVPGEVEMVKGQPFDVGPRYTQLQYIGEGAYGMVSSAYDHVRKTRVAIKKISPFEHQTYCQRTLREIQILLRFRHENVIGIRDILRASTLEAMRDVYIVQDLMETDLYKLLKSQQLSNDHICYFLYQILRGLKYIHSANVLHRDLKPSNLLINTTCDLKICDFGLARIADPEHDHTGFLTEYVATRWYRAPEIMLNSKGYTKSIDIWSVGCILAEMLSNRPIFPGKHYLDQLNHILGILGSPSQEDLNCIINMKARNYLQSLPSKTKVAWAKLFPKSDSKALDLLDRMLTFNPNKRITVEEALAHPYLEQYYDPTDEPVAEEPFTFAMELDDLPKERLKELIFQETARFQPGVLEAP
Sequence of Calcium/calmodulin-dependent protein kinase kinase 2 (Homo sapiens) (Q96RR4 2-588 limits assumed): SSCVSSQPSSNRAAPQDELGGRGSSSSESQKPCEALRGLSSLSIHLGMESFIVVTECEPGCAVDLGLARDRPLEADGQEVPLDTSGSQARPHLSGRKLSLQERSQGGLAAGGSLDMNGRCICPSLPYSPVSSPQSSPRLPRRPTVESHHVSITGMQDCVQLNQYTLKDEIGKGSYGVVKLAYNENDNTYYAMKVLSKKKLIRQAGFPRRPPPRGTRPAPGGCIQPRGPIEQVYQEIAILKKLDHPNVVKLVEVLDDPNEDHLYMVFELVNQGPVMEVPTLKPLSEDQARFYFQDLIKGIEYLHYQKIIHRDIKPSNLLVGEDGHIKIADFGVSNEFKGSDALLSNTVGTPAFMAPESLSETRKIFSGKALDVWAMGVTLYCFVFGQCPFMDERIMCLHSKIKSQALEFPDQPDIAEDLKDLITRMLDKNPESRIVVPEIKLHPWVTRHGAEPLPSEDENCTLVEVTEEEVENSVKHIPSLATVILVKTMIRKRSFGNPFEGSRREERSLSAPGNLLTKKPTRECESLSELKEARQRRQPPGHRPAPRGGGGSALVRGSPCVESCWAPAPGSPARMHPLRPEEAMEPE

What is called pKd is −log10 of the Kd, conventionally taken in molar units. For `COc1cc(N2CCC(O)CC2)ccc1Nc1cc(Nc2ccccc2S(=O)(=O)C(C)C)c2cc[nH]c2n1`, the result in the data set with U2OS [1] and in the data set with U2OS [2] was inactive. Moreover, the Activity in data set [3] is 12%; in data set [5], 2%; in data set [6], 0.5%; with U2OS [7], “Dose-Dependent Effect”; in [9], 23%; with MCF-10A, “Toxic”. Further, the Activity in the data set on TERT-RPE1 is reported as 46.5. Further, the outcome with U2OS [4], with U2OS [8], in the data set with HCT-116 [10] and in the data set with HCT-116 [11] was Active. The inhibition entry with U2OS [12] was “Active”. The pKd in data set [13] was 6.55.
As to `O=C1c2ccccc2-c2n[nH]c3cccc1c23`, the Activity in data set [14] was 3.2%; in data set [15] it was 26%; in data set [16], 27%; in data set [17], 3.8%; in data set [18], 2.2%; in [19], 6%. Besides, the Activity amounted to 15% in data set [20], 2.6% in [21] and 12% in data set [22].
